Among the data in ChEMBL document CHEMBL1124370 (1989) are Inhibition, inhibition in vivo and inhibition values, retold here.

The source made the active and inactive calls. The calls are words filed in the database; no cut-off is given here.

Test [1] has as its system Rattus norvegicus. The test is described as follows: […] inhibition of sorbitol accumulation in rat sciatic nerves at 10e-5 M concentration. The class given is functional, Sciatic nerve. Summed up:
(§1)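 Sciatic nerves were taken from male Sprague-Dawley rats (200–250 g) after CO2 euthanasia. Nerves were incubated 3 h at 37 °C under 95% air/5% CO2 in Hank's salts buffer, pH 7.4, with 50 mM glucose and (0–5)×10^-5 M compound, in triplicate. Nerve sorbitol was measured spectrofluorometrically in duplicate, and the read-out was % inhibition of sorbitol accumulation.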

The test system of test [2] is Rattus norvegicus. Put plainly: In vivo inhibition of galactitol accumulation in the diaphragm of rat at a dose of 51 mg/kg/day. Format: functional.
Test [3] has as its system Rattus norvegicus. The test is described as follows: In vivo inhibition of galactitol accumulation in the sciatic nerves of ratat a dose of 51 mg/kg/day; NS=not significant. Format: functional, organism-based. The settings on record: Sciatic nerve.
Test [4] addresses Aldo-keto reductase family 1 member B1 (Bos taurus) (UniProt P16116). Put plainly: […] inhibition of aldose reductase in partially purified bovine lens preparation at 10e-6 M concentration. In a few lines:
(§2)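 Enzyme partially purified from bovine lens by a published method, with the final chromatographic step omitted. Test compound was added at 1×10^-6 or 1×10^-7 M. Assays were run in duplicate, and the read-out was % inhibition of enzymatic activity.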

For test [5], the system named is Rattus norvegicus. Put plainly: In vivo inhibition of sorbitol accumulation in rat sciatic nerves at 10e-6 M concentration. Format: functional, Sciatic nerve. Summed up:
as §1

Test [6] has as its target Aldo-keto reductase family 1 member B1 (Bos taurus) (UniProt P16116). The test is described as follows: […] inhibition of aldose reductase in partially purified bovine lens preparation at 10e-7 M concentration. In a few lines:
as §2

The test system of test [7] is Rattus norvegicus. The test is described as follows: In vivo inhibition of sorbitol accumulation in rat sciatic nerves at 5*10e-5 M concentration. Format: functional, Sciatic nerve. The conditions noted are these: in the assay text read “In vitro” for “In vivo”. In a few lines: as §1
Test [8] has as its system Rattus norvegicus. The test is described as follows: In vivo inhibition of galactitol accumulation in the diaphragm of ratat a dose of 75 mg/kg/day. The class given is functional.
The subject of test [9] is Rattus norvegicus. The test is described as follows: In vivo inhibition of galactitol accumulation in the diaphragm of rat. at a dose of 25 mg/kg/day; NS =not significant. The class given is functional, organism-based.
Test [10] deals with Rattus norvegicus. The test is described as follows: In vivo inhibition of galactitol accumulation in the sciatic nerves of rat at a dose of 75 mg/kg/day. Format: functional. The conditions noted are these: Sciatic nerve.
In test [11] the target is Aldo-keto reductase family 1 member B1 (Bos taurus) (UniProt P16116). Put plainly: Inhibition of aldose reductase in partially purified bovine lens preparation at 10e-6 M. In a few lines: (§3)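 Aldose reductase partially purified from bovine lens, with the final chromatographic step of the earlier preparation omitted. Assay run in duplicate with test compound at 1 × 10^-6 M or 1 × 10^-7 M. Reported as % inhibition of enzymatic activity.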

The test system of test [12] is Rattus norvegicus. The test is described as follows: In vivo inhibition of galactitol accumulation in the sciatic nerves of rat at a dose of 25 mg/kg/day. The class given is functional. The conditions noted are these: Sciatic nerve.
In test [13] the target is Aldo-keto reductase family 1 member B1 (Bos taurus) (UniProt P16116). The test is described as follows: Inhibition of aldose reductase in partially purified bovine lens preparation at 10e-7 M concentration. Summed up: as §3

Turning to `COC(=O)N(CC(=O)O)C(=S)c1cccc2c(C(F)(F)F)c(OC)ccc12`, the Inhibition in test [1] came to 61%; in test [5], 36%. The inhibition in vivo at 51 mg/kg/day in test [2] is 80%. Moreover, the inhibition result in test [3] was “inactive”. In addition, the inhibition in [4] turned out to be 88%; in [6], 29%.
`COc1ccc2c(C(=O)N(C)CC(=O)O)cccc2c1C(F)(F)F`: the Inhibition in test [7] is given as 89%; in [1], 74%; in test [5], 27%. Besides, the inhibition in vivo at 75 mg/kg/day in [8] worked out at 27%; in test [10], 56%. The inhibition entry in test [9] was “inactive”. Also, the inhibition came to 86% in test [11] and 57% in test [13]. In test [12], this compound gave an inhibition in vivo at 25 mg/kg/day of 33%.
